Several values for one entry are separate records, joined by “and”; a condition that tells them apart may be missing. Equal values may be shown once.

Endothelial PAS domain-containing protein 1 (Homo sapiens), sequence (Q99814 whole entry, looked up, the tested form may be a part): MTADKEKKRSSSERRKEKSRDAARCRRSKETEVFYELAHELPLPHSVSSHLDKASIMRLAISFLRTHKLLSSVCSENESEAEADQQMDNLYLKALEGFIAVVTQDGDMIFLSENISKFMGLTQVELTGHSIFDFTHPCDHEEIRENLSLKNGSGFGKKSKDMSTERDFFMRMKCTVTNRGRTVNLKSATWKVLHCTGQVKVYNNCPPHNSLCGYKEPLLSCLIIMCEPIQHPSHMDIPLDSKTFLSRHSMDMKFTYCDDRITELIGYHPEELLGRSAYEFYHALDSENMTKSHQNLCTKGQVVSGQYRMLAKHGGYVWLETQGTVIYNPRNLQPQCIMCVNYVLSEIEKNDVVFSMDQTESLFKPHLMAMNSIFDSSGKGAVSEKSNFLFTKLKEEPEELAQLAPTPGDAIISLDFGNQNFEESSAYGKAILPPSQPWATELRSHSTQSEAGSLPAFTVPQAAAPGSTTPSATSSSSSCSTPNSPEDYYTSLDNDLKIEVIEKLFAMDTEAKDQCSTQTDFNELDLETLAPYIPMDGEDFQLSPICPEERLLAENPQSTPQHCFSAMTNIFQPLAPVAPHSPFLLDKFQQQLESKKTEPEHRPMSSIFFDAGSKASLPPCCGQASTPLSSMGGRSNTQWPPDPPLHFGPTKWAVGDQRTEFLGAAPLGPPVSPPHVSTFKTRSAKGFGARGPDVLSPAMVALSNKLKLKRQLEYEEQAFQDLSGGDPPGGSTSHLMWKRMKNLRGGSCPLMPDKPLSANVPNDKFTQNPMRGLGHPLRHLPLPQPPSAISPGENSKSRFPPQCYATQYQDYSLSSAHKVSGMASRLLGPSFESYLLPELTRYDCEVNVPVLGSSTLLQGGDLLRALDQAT

This test has as its target Endothelial PAS domain-containing protein 1 (Homo sapiens) (UniProt Q99814). Briefly: HIF reporter inhibition across pancreatic and renal lines – cell-based, luminescence, MIAPaCa-2, 786-0, panel, SAR follow-up (AID 652011). To be noted: MIAPaCa-2/PANC HIF reporter, luciferase luminescence, desferoxamine, overnight, HIF2a PANC, run 2; at 99 µM (top of the series). The procedure, abridged:
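Detection: luminescence, One-Glo; Reagent: desferoxamine; Incubation: overnight seeding and compound exposure, 37 °C, 5% CO2, 10-min detection.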
The term inhibition denotes the drop in the measured response relative to a control, in per cent. For the molecule `CCNC(=O)CCc1nc(-c2ccccc2Cl)no1`, the inhibition amounted to 13.5%.

Turning to `CC(C)(C)c1ccc(-c2noc(CCC(=O)Nc3cccnc3)n2)cc1`, the inhibition is 126%. Next, `CCNC(=O)CCc1nc(-c2ccccc2C)no1`: -1.15%; `CCC(C)NC(=O)CCc1nc(-c2ccccc2)no1` (stereo unspecified): -3.82%; `O=C(O)CCc1nc(-c2ccccc2)no1`: 45.4%. The figure for `CCC(C)NC(=O)CCc1nc(-c2ccc(C(C)C)cc2)no1` (stereo unspecified) is 38.4%. Next, `CNC(=O)CCc1nc(-c2ccc(C(C)(C)C)cc2)no1`: 47.3%; `CC(C)c1ccc(-c2noc(CCC(=O)NC(C)(C)C)n2)cc1`: 90%. Turning to `CC(C)(C)c1ccc(-c2noc(CCC(=O)NCc3ccco3)n2)cc1`, the inhibition is 99.3% and 99%. Next, `CCOc1ccc(-c2noc(CCC(=O)NC)n2)cc1`: 112%. Next, `CCNC(=O)CCc1nc(-c2ccc(C(C)C)cc2)no1`: -41.3%; `CCNC(=O)CCc1nc(-c2ccc(OCC)cc2)no1`: -15.1%. The figure for `CC(C)(C)c1ccc(-c2noc(CCC(=O)NC3CCC3)n2)cc1` is 90.3%; for `CC(C)NC(=O)CCc1nc(-c2ccc(C(C)(C)C)cc2)no1` it is 64.9%. Turning to `CC(C)(C)NC(=O)CCc1nc(-c2ccccc2)no1`, the inhibition was -18.9%. With `CCC(C)NC(=O)CCc1nc(-c2ccc(C(C)(C)C)cc2)no1` (stereo unspecified), the inhibition came to 52.2%.

With `CCNC(=O)CCc1nc(-c2cccc(C)c2)no1`, the inhibition was -15.7%. The figure for `CNC(=O)CCc1nc(-c2ccc(F)cc2)no1` is 8.8%; for `CCNC(=O)CCc1nc(-c2ccccc2)no1` it is 13%. As to `CCOc1ccc(-c2noc(CCC(=O)O)n2)cc1`, the inhibition amounted to 109%. Take `CC(C)(C)c1ccc(-c2noc(CCC(=O)NC3CCCC3)n2)cc1`: the inhibition was determined as 121%.

Source of the values: PubChem BioAssay AID652011 (Sanford-Burnham Center for Chemical Genomics, 2013).
